Columns and labels:
[1] = target: T1, Ectonucleotide pyrophosphatase/phosphodiesterase family member 1 (Homo sapiens) (UniProt P22413); test: Inhibition of human NPP1 using p-Nph-5'-TMP as substrate at 10 uM
T1 sequence (whole entry): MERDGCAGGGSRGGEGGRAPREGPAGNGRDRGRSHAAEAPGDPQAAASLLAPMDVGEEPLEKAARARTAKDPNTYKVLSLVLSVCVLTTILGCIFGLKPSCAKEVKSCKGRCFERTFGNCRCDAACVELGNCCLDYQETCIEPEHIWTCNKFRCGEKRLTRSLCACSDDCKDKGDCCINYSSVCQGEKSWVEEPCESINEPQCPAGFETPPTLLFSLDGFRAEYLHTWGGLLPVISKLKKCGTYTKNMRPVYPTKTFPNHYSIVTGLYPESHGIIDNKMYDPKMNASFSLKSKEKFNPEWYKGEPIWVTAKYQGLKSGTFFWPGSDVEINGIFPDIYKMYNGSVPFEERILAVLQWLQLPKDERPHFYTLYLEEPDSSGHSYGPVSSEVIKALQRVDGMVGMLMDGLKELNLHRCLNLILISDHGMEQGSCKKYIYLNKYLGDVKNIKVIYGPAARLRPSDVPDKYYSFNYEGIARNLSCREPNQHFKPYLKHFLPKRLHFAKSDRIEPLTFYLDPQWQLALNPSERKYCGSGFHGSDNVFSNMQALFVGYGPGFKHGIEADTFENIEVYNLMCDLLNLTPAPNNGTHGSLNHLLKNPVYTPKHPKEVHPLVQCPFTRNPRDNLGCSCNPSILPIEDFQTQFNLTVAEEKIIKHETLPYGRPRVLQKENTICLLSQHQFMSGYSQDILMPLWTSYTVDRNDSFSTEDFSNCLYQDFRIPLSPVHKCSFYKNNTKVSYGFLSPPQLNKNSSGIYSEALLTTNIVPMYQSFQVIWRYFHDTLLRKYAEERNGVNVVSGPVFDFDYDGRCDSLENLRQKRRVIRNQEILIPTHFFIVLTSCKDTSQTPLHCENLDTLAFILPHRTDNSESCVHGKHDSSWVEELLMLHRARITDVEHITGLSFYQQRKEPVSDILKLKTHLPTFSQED
In short: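 Single-point screen at 10 μM compound against soluble human NPP1 (20 ng), 400 μM p-Nph-5′-TMP, 50 mM Tris pH 9.0, 1 mM CaCl2, 200 μM ZnCl2, 37 °C 15 min, NaOH stop; percent inhibition from p-nitrophenolate absorbance at 400 nm; compounds in DMSO (10 mM stock).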

[2] = target: T2, Ectonucleotide pyrophosphatase/phosphodiesterase family member 1 (Homo sapiens, UniProt P22413); test: Inhibition of human NPP1 using p-Nph-5'-TMP as substrate
T2 sequence (P22413 whole entry): T1 sequence (whole entry)

[3] = target: T2, Ectonucleotide pyrophosphatase/phosphodiesterase family member 1; test: Competitive inhibition of human NPP1 using p-Nph-5'-TMP as substrate by Lineweaver-Burk plot analysis
[4] = target: T2, Ectonucleotide pyrophosphatase/phosphodiesterase family member 1; test: Competitive inhibition of human NPP1 using ATP as substrate by Lineweaver-Burk plot analysis
[5] = target: T3, Ectonucleotide pyrophosphatase/phosphodiesterase family member 3 (Homo sapiens, UniProt O14638); test: Competitive inhibition of human NPP3 using ATP as substrate
T3 sequence (O14638 whole entry): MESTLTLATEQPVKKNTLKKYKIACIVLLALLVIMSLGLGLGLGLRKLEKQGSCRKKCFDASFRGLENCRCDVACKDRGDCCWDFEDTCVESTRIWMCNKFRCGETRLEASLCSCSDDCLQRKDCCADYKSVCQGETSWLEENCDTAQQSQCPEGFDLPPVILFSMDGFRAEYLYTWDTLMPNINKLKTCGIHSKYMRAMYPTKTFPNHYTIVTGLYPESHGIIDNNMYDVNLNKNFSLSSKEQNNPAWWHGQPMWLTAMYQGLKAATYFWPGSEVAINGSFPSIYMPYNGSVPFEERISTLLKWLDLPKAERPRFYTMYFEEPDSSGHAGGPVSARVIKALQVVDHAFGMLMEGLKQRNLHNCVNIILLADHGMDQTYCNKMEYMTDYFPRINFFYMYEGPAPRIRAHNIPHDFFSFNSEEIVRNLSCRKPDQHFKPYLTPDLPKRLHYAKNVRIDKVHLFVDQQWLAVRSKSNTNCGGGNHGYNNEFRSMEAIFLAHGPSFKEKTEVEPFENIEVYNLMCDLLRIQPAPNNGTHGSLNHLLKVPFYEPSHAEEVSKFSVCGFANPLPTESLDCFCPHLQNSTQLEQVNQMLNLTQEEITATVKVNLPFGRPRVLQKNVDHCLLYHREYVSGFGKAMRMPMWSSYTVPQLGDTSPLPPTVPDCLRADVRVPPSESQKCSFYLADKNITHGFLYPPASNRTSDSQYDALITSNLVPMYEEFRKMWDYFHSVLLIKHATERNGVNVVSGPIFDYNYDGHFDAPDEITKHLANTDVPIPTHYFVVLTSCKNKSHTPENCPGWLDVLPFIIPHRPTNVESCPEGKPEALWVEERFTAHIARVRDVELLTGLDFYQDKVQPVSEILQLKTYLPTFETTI

Autotaxin = Autotaxin (Homo sapiens, UniProt Q13822); test: Competitive inhibition of human NPP2 using lysophosphotidylcholine as substrate

Structure (SMILES)	inhibition [1] [%]	Ki [2] [µM]	Ki [3] [µM]	Ki [4] [µM]	also measured
O=C(CSc1nc2cccnc2[nH]1)Nc1ccc(F)cc1	30	–	–	–	–
Cc1ccc(NC(=O)CSc2nc3cccnc3[nH]2)c(Cl)c1	2	–	–	–	–
O=C(CSc1nc2cccnc2[nH]1)Nc1ccccc1	30	–	–	–	–
N#Cc1cccc(NC(=O)CSc2nc3cccnc3[nH]2)c1	45	–	–	–	–
O=C(CSc1nc2cccnc2[nH]1)Nc1ccc(Cl)c(Cl)c1	10	–	–	–	–
COc1cccc(NC(=O)CSc2nc3cccnc3[nH]2)c1	30	–	–	–	–
CCOC(=O)c1cccc(NC(=O)CSc2nc3cccnc3[nH]2)c1	15	–	–	–	–
CCn1c(=O)[nH]c(=O)c2nc(SCC(=O)Nc3ccc(OC)c(OC)c3)[nH]c21	43	–	–	–	–
COc1ccccc1NC(=O)CSc1nc2ccc[nH]c-2n1	21	–	–	–	–
O=C(CSc1nc2cccnc2[nH]1)Nc1ccccc1Cl	19	–	–	–	–
COc1ccc(NS(=O)(=O)CSc2nc3ncccc3[nH]2)cc1OC	50	–	–	–	–
CN(C)c1ccc(NC(=O)CSc2nc3cccnc3[nH]2)cc1	23	–	–	–	–
COc1ccc(NC(=O)CSc2nc3cccnc3[nH]2)c(OC)c1	8	–	–	–	–
COc1cc(NC(=O)CSc2nc3cccnc3[nH]2)cc(OC)c1	38	–	–	–	–
COc1ccc(NC(=O)CSc2nc3cccnc3[nH]2)cc1	48	–	–	–	–
O=C(CSc1nc2cccnc2[nH]1)Nc1ccc(Cl)cc1	17	–	–	–	–
CC(=O)c1cccc(NC(=O)CSc2nc3cccnc3[nH]2)c1	50	–	–	–	–
COc1ccc2nc(SCC(=O)Nc3ccc(OC)c(OC)c3)[nH]c2n1	–	–	–	–	Ki [5]: 68.1 µM; Ki (Autotaxin): 71.2 µM
O=C(CSc1nc2cccnc2[nH]1)Nc1ccccc1F	13	–	–	–	–
Cc1cccc(C)c1NC(=O)CSc1nc2cccnc2[nH]1	19	–	–	–	–
O=C(CSc1nc2cccnc2[nH]1)Nc1cccc(Br)c1	23	–	–	–	–
COc1ccc(NC(=O)CSc2nc3c(=O)n(C)c(=O)n(C)c3[nH]2)cc1OC	23	–	–	–	–

Now from value to compound, other results behind:

inhibition [1] [%]	Ki [2] [µM]	Ki [3] [µM]	Ki [4] [µM]	Structure (SMILES)	also measured
64	–	–	–	COc1ccc(NC(=O)CSc2ncc[nH]2)cc1OC	–
–	0.127	0.127	7.59	COc1ccc(NC(=O)CSc2nc3c(C)ccnc3[nH]2)cc1OC	–
–	1.01	1.01	33.6	CCOc1nc(N)nc2[nH]c(SCC(=O)Nc3ccc(OC)c(OC)c3)nc12	–
58	–	–	–	COc1ccc(NC(=O)CSc2nc3ccc(N(C)C)nc3[nH]2)cc1OC	–
–	0.192	0.192	10.8	COc1ccc(NC(=O)CSc2nc3cc(Br)cnc3[nH]2)cc1OC	–
–	11	11	89.7	COc1ccc(NC(=O)CSc2nc3c(OC(C)C)nc(N)nc3[nH]2)cc1OC	–
45	–	–	–	COc1ccc(NC(=O)CSc2nc3ccc(N4CCOCC4)nc3[nH]2)cc1OC	–
35	–	–	–	COc1ccc(NC(=O)CSc2nc3ccc(N4CCN(C)CC4)nc3[nH]2)cc1OC	–
–	3.65	3.65	67.9	COc1ccc(NC(=O)CSc2nc3c(SC)nc(N)nc3[nH]2)cc1OC	–
–	0.005	0.005	18	COc1ccc(NC(=O)CSc2nc3c(N)ncnc3[nH]2)cc1OC	–
59	–	–	–	COc1ccc(NC(=O)CSc2nc3ccc(SC)nc3[nH]2)cc1OC	–
–	0.217	0.217	22.3	COc1ccc(NC(=O)CSc2nc3ccc[nH]c-3n2)cc1OC	–
34	–	–	–	COc1ccc(NC(=O)CSc2nc3ccccc3[nH]2)cc1OC	–
–	3.48	3.48	78	COc1ccc(NC(=O)CSc2nc3c(N)nc(N)nc3[nH]2)cc1OC	–
0	–	–	–	COc1ccc(CNC(=O)CSc2nc3cccnc3[nH]2)cc1OC	–
27	–	–	–	COc1ccc(NC(=O)CSc2nc3ccc(N4CCCCC4)nc3[nH]2)cc1OC	–
–	0.0358	0.0358	22.5	COc1ccc(NC(=O)CSc2nc3c(=O)[nH]c(=O)[nH]c3[nH]2)cc1OC	–
–	0.0442	0.0442	29.2	COc1ccc(NC(=O)CSc2nc3cnccc3[nH]2)cc1OC	–
–	0.131	0.131	30.2	COc1ccc(NC(=O)CSc2nc3nccnc3[nH]2)cc1OC	–
12	–	–	–	COc1ccc(OC)c(NC(=O)CSc2nc3cccnc3[nH]2)c1	–
61	–	–	–	COc1ccc(NC(=O)CSc2nc3ccc(OCC(F)(F)F)nc3[nH]2)cc1OC	–
11	–	–	–	Cc1ccc(NC(=O)CSc2nc3cccnc3[nH]2)cc1C	–
–	0.152	0.152	26.7	COc1ccc(NC(=O)CSc2nc3c(N)nc(SC)nc3[nH]2)cc1OC	–
6	–	–	–	COc1ccc(NC(=O)C(C)Sc2nc3cccnc3[nH]2)cc1OC (centres undefined)	–
–	0.137	0.137	9.78	COc1ccc(NC(=O)CSc2nc3cc(Cl)cnc3[nH]2)cc1OC	–
–	8.04	8.04	42.2	COc1ccc(NC(=O)CSc2nc3c(OC)nc(N)nc3[nH]2)cc1OC	–
–	0.02	0.02	14.3	COc1ccc(NC(=O)CSc2nc3c(=O)[nH]cnc3[nH]2)cc1OC	–
–	0.281	0.281	15.7	COc1ccc(NC(=O)CSc2nc3cncnc3[nH]2)cc1OC	–
13	–	–	–	COc1ccc(NC(=O)CCSc2nc3cccnc3[nH]2)cc1OC	–

Source: ChEMBL document CHEMBL3351503, “Imidazopyridine- and purine-thioacetamide derivatives: potent inhibitors of nucleotide pyrophosphatase/phosphodiesterase 1 (NPP1)” (J Med Chem, 2014)
